Results: ChEMBL document CHEMBL3091336, “Analogs of the Allosteric Heat Shock Protein 70 (Hsp70) Inhibitor, MKT-077, as Anti-Cancer Agents” (ACS Med Chem Lett, 2013)

How the values were obtained:
[1] = Half life in mouse liver microsomes at 1 uM incubated for 15 mins prior to beta-NADPH addition by LC-MS/MS analysis; format: ADME, Microsome; conditions: for half-life at 1 µM: liver microsomes; for t1/2: microsomes, 0.25 h, 1 µM
In short: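 Compounds at 1 μM incubated with mouse liver microsomes. Degradation followed by LC–MS and reported as half-life.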

[2] = tested on: MEF; assay: Cytotoxicity against C57BL/6 mouse MEF assessed as growth inhibition after 72 hrs by MTT assay; format: cell-based; conditions: C57BL/6, MEF
In short: (§1)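 Antiproliferative activity measured by MTT assay. EC50 is the average of triplicate experiments, with error as SEM.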

[3] = tested on: MCF7; assay: Cytotoxicity against human MCF7 cells assessed as growth inhibition after 72 hrs by MTT assay; format: functional, cell-based; conditions: MCF7, 72 h; in short: as §1
[4] = tested on: MDA-MB-231; assay: Cytotoxicity against human MDA-MB-231 cells assessed as growth inhibition after 72 hrs by MTT assay; format: functional, cell-based; conditions: MDA-MB-231, 72 h; in short: as §1
[5] = molecular target: Heat shock cognate 71 kDa protein (Homo sapiens, UniProt P11142); assay: Binding affinity to human HSC70 after 3 hrs by ELISA
Heat shock cognate 71 kDa protein, sequence (P11142 whole entry): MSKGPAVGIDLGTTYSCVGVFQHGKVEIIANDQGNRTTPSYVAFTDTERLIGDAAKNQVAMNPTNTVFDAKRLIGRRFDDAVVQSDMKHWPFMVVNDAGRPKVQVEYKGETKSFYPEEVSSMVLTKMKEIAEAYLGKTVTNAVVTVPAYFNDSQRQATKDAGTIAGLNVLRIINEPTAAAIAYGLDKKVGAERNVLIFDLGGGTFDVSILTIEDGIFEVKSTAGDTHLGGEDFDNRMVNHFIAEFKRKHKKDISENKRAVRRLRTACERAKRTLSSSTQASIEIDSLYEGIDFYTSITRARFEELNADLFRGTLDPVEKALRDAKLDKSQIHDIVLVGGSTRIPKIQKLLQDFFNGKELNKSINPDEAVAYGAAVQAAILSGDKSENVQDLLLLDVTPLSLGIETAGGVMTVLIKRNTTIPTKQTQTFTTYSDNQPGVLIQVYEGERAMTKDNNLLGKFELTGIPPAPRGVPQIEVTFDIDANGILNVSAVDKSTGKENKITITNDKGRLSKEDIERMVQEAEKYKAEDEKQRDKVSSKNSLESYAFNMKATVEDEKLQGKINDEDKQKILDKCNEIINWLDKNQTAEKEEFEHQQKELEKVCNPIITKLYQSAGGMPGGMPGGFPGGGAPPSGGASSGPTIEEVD

| Structure (SMILES) | half-life at 1 µM [1] [min] | EC50 [2] [µM] | EC50 [3] [µM] | EC50 [4] [µM] | Kd [5] [µM] | t1/2 [1] |
| --- | --- | --- | --- | --- | --- | --- |
| CCn1c(=O)/c(=C2\Sc3cccc(Cl)c3N2C)s/c1=C\c1scc[n+]1Cc1ccccc1.[Cl-] | 8.8 | 7 | 0.8 | 0.4 |  |  |
| CCn1c(=O)/c(=C2\Sc3ccc(OC)cc3N2C)s/c1=C\c1cccc[n+]1CCCCCCNC(=O)CCCC[C@@H]1SC[C@@H]2NC(=O)N[C@@H]21 |  |  |  |  | 0.9 |  |
| CCn1c(=O)/c(=C2\Sc3cc(Cl)ccc3N2C)s/c1=C\c1cccc[n+]1CCCCCCNC(=O)CCCC[C@@H]1SC[C@@H]2NC(=O)N[C@@H]21 |  |  |  |  | 1.7 |  |
| CCn1c(=O)/c(=C2\Sc3cc(F)ccc3N2C)s/c1=C\c1cccc[n+]1CC.[Cl-] |  | > 30 | 0.9 | 8.3 |  | ND(Insoluble) |
| CCn1c(=O)/c(=C2\Sc3cccc(F)c3N2C)s/c1=C\c1cccc[n+]1C.[Cl-] |  | > 50 | 2.2 | 4 |  | 15 min |
| CCn1c(=O)/c(=C2\Sc3c(F)cccc3N2C)s/c1=C\c1cccc[n+]1CC.[Cl-] |  | 27 | 0.8 | 2.8 |  | ND(Insoluble) |
| CCn1c(=O)/c(=C2\Sc3cc(F)ccc3N2C)s/c1=C\c1cccc[n+]1C.[Cl-] |  | > 50 | 6.2 | 5.6 |  | 7.7 min |
| CCn1c(=O)/c(=C2\Sc3ccccc3N2C)s/c1=C\c1scc[n+]1Cc1ccccc1.[Cl-] |  | 6.8 | 0.6 | 0.5 |  | ND(Insoluble) |
| CCn1c(=O)/c(=C2\Sc3cc(Cl)ccc3N2C)s/c1=C\c1cccc[n+]1C.[Cl-] | 8.2 | > 50 | 9.5 | 8.3 |  |  |
| CCC[n+]1ccccc1/C=c1\s/c(=C2/Sc3ccccc3N2C)c(=O)n1CC.[Cl-] |  | > 50 | 2.8 | 1.6 |  | ND(Insoluble) |
| CCn1c(=O)/c(=C2\Sc3cccc(Cl)c3N2C)s/c1=C\c1cccc[n+]1C.[Cl-] |  | > 50 | 7.8 | 4.4 |  | ND(Insoluble) |
| CCn1c(=O)/c(=C2\Sc3ccc(C(F)(F)F)cc3N2C)s/c1=C\c1cccc[n+]1C.[Cl-] |  | > 50 | > 30 | 21 |  | ND(Insoluble) |
| CCn1c(=O)/c(=C2\Sc3ccccc3N2C)s/c1=C\c1scc[n+]1C.[Cl-] |  | > 50 | 0.7 | 5.1 |  | ND(Insoluble) |
| CCn1c(=O)/c(=C2\Sc3ccccc3N2C)s/c1=C\c1cc[n+](C)cc1.[Cl-] |  | > 50 | 19 | 1.7 |  | ND(Insoluble) |
| CCn1c(=O)/c(=C2\Sc3ccccc3N2C)s/c1=C\c1cccc[n+]1CCO.[Cl-] |  | > 50 | 6.9 | 24 |  | ND(Insoluble) |
| CCn1c(=O)/c(=C2\Sc3c(F)cccc3N2C)s/c1=C\c1cccc[n+]1CCCCCCNC(=O)CCCC[C@@H]1SC[C@@H]2NC(=O)N[C@@H]21 |  |  |  |  | 1.9 |  |
| CCn1c(=O)/c(=C2\Sc3ccc(F)cc3N2C)s/c1=C\c1cccc[n+]1CC.[Cl-] |  | > 30 | 2.4 | 13 |  | ND(Insoluble) |
| CCn1c(=O)/c(=C2\Sc3cc(C(F)(F)F)ccc3N2C)s/c1=C\c1cccc[n+]1CCCCCCNC(=O)CCCC[C@@H]1SC[C@@H]2NC(=O)N[C@@H]21 |  |  |  |  | 1 |  |
| CCn1c(=O)/c(=C2\Sc3ccc(Cl)cc3N2C)s/c1=C\c1scc[n+]1Cc1ccccc1.[Cl-] |  | > 30 | 0.8 | 0.6 |  | ND(Insoluble) |

| Structure (SMILES) | half-life at 1 µM [1] [min] | EC50 [2] [µM] | EC50 [3] [µM] | EC50 [4] [µM] | Kd [5] [µM] | t1/2 [1] |
| --- | --- | --- | --- | --- | --- | --- |
| CCn1c(=O)/c(=C2\Sc3cc(OC)ccc3N2C)s/c1=C\c1cccc[n+]1CCCCCCNC(=O)CCCC[C@@H]1SC[C@@H]2NC(=O)N[C@@H]21 |  |  |  |  | 5.4 |  |
| CN1/C(=c2\s/c(=C\c3cccc[n+]3C)n(Cc3ccccc3)c2=O)Sc2ccccc21.[Cl-] |  | > 50 | 2.9 | 1.8 |  | ND(Insoluble) |
| CCn1c(=O)/c(=C2\Sc3ccccc3N2C)s/c1=C\c1scc[n+]1CC.[Cl-] |  | > 30 | 0.8 | 2.2 |  | ND(Insoluble) |
| CCn1c(=O)/c(=C2\Sc3ccccc3N2C)s/c1=C\c1cccc[n+]1Cc1ccccc1.[Cl-] |  | > 50 | 1.5 | 1 |  | ND(Insoluble) |
| CCn1c(=O)/c(=C2\Sc3cccc(F)c3N2C)s/c1=C\c1cccc[n+]1CC.[Cl-] |  | > 30 | 1 | 3.8 |  | ND(Insoluble) |
| CCn1c(=O)/c(=C2\Sc3c(F)cccc3N2C)s/c1=C\c1cccc[n+]1C.[Cl-] |  | > 50 | 8.5 | 6.2 |  | 16 min |
| CCn1c(=O)/c(=C2\Sc3cc(OC)ccc3N2C)s/c1=C\c1cccc[n+]1C.[Cl-] | 10 | > 50 | 11 | 4 |  |  |
| CCn1c(=O)/c(=C2\Sc3ccc(F)cc3N2C)s/c1=C\c1cccc[n+]1CCCCCCNC(=O)CCCC[C@@H]1SC[C@@H]2NC(=O)N[C@@H]21 |  |  |  |  | 2.3 |  |
| CCn1c(=O)/c(=C2\Sc3cc(F)ccc3N2C)s/c1=C\c1cccc[n+]1CCCCCCNC(=O)CCCC[C@@H]1SC[C@@H]2NC(=O)N[C@@H]21 |  |  |  |  | 1.5 |  |
| C=CCn1c(=O)/c(=C2\Sc3ccccc3N2C)s/c1=C\c1cccc[n+]1C.[Cl-] |  | > 50 | 8.4 | 3.6 |  | ND(Insoluble) |
| CCn1c(=O)/c(=C2\Sc3ccccc3N2C)s/c1=C\c1cccc[n+]1CCCCCCNC(=O)CCCC[C@@H]1SC[C@@H]2NC(=O)N[C@@H]21 |  |  |  |  | 2 |  |
| CCn1c(=O)/c(=C2\Sc3ccc(OC)cc3N2C)s/c1=C\c1cccc[n+]1C.[Cl-] |  | > 50 | 14 | 2.8 |  | ND(Insoluble) |
| CCn1c(=O)/c(=C2\Sc3c(Cl)cccc3N2C)s/c1=C\c1scc[n+]1Cc1ccccc1.[Cl-] |  | > 30 | 1 | 0.5 |  | ND(Insoluble) |
| CCn1c(=O)/c(=C2\Sc3ccc(Cl)cc3N2C)s/c1=C\c1cccc[n+]1C.[Cl-] |  | > 50 | 28 | 4.6 |  | ND(Insoluble) |
| CCn1c(=O)/c(=C2\Sc3ccccc3N2C)s/c1=C\c1cccc[n+]1C.[Cl-] | < 5 | > 50 | 5.2 | 2 |  |  |
| CCn1c(=O)/c(=C2\Sc3ccccc3N2C)s/c1=C\c1nccc[n+]1C.[Cl-] |  | > 50 | 9.1 | 5.8 |  | ND(Insoluble) |
| CCn1c(=O)/c(=C2\Sc3cc(C(F)(F)F)ccc3N2C)s/c1=C\c1cccc[n+]1C.[Cl-] |  | > 50 | > 30 | 19 |  | ND(Insoluble) |
| CCn1c(=O)/c(=C2\Sc3ccc(F)cc3N2C)s/c1=C\c1cccc[n+]1C.[Cl-] |  | > 50 | 18 | 7.7 |  | 23 min |
| CCn1c(=O)/c(=C2\Sc3c(Cl)cccc3N2C)s/c1=C\c1cccc[n+]1C.[Cl-] |  | > 50 | 5.2 | 4.1 |  | ND(Insoluble) |
